As a reminder, the inhibition is the share of the control response that was lost under treatment. Lower therefore signals little suppression.

Molecules are shown by their SMILES.

The values that follow come from ChEMBL document CHEMBL1150160, “New scalarane class sesterterpenes from an Indonesian sponge, Phyllospongia sp” (2002).

The subject of the assay is KB. Put plainly: Cytotoxicity against human KB cells at 10 ug/mL. Format: functional. A digest of the protocol:
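KB cell growth was measured in the presence of test material at 10 μg/mL. Values are given as percent inhibition of growth.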
For `CO[C@](C(=O)O[C@H]1C[C@H]2[C@]3(C)CC[C@H]4C(C)(C)CCC[C@]4(C)[C@H]3C[C@H](OC(C)=O)[C@]2(C)[C@@H](C=O)[C@@H]1C(C)=O)(c1ccccc1)C(F)(F)F`, the inhibition at 10 µg/mL was determined as 30%.
In the case of `CC(=O)O[C@H]1C[C@@H]2[C@@]3(C)CCCC(C)(C)[C@@H]3CC[C@@]2(C)[C@@H]2C[C@H](O)[C@@H]3[C@H]([C@H](O)O[C@H]3C)[C@@]12C`, 10 µg/mL produced 30% inhibition.
As for `CO[C@@H]1O[C@@H](C)[C@H]2[C@H]1[C@@]1(C)[C@@H](OC(C)=O)C[C@@H]3[C@@]4(C)CCCC(C)(C)[C@@H]4CC[C@@]3(C)[C@@H]1C[C@@H]2O`, at 10 µg/mL the inhibition was 30%.
The result for `CC[C@@]1(C)CCC[C@]2(C)[C@H]3C[C@H](OC(C)=O)[C@]4(C)[C@H]5[C@@H](OC)O[C@@H](C)[C@@H]5[C@@H](O)C[C@H]4[C@]3(C)CC[C@@H]12` reads 30%; that for `CC(=O)O[C@H]1C[C@H]2[C@@](C)(CC[C@H]3C(C)(C)CCC[C@]23C)[C@@H]2C[C@H](O)[C@@H](C(C)=O)C[C@]21C`, 30%.
`CC[C@@]1(C)CCC[C@]2(C)[C@H]3C[C@H](OC(C)=O)[C@]4(C)C[C@H](C(C)=O)[C@@H](O)C[C@H]4[C@]3(C)CC[C@@H]12`: the inhibition at 10 µg/mL amounted to 30%.
The result for `CC(=O)O[C@H]1C[C@H]2[C@]3(C)CC[C@H]4C(C)(C)CCC[C@]4(C)[C@H]3C[C@H](OC(C)=O)[C@]2(C)[C@@H](C=O)[C@@H]1C(C)=O` reads 30%; that for `CO[C@H]1O[C@@H](C)[C@H]2[C@H]1[C@@]1(C)[C@@H](OC(C)=O)C[C@@H]3[C@@]4(C)CCCC(C)(C)[C@@H]4CC[C@@]3(C)[C@@H]1C[C@@H]2O`, 30%.
The result for `CC[C@@]1(C)CCC[C@]2(C)[C@H]3C[C@H](OC(C)=O)[C@]4(C)[C@@H](C=O)[C@H](C(C)=O)[C@@H](O)C[C@H]4[C@]3(C)CC[C@@H]12` reads 30%; that for `CC[C@@]1(C)CCC[C@]2(C)[C@H]3C[C@H](OC(C)=O)[C@]4(C)[C@@H]5[C@H]([C@H](C)O[C@H]5O)[C@@H](O)C[C@H]4[C@]3(C)CC[C@@H]12`, 30%; that for `CO[C@@H]1O[C@](C)(OC)[C@H]2[C@H]1[C@@]1(C)[C@@H](OC(C)=O)C[C@@H]3[C@@]4(C)CCCC(C)(C)[C@@H]4CC[C@@]3(C)[C@@H]1C[C@@H]2O`, 30%.
The compound `CO[C@@](C(=O)O[C@H]1C[C@H]2[C@]3(C)CC[C@H]4C(C)(C)CCC[C@]4(C)[C@H]3C[C@H](OC(C)=O)[C@]2(C)[C@@H](C=O)[C@@H]1C(C)=O)(c1ccccc1)C(F)(F)F` returned an inhibition at 10 µg/mL of 30%.
With `CC(=O)O[C@@H]1O[C@@H](C)[C@H]2[C@H]1[C@@]1(C)[C@@H](OC(C)=O)C[C@@H]3[C@@]4(C)CCCC(C)(C)[C@@H]4CC[C@@]3(C)[C@@H]1C[C@@H]2OC(C)=O`, the inhibition at 10 µg/mL came to 30%.
`CC[C@@]1(C)CCC[C@]2(C)[C@H]3C[C@H](OC(C)=O)[C@]4(C)[C@H]5[C@H](OC)O[C@@H](C)[C@@H]5[C@@H](O)C[C@H]4[C@]3(C)CC[C@@H]12`: the inhibition at 10 µg/mL was determined as 30%.
The result for `CC(=O)O[C@H]1C[C@@H]2[C@@]3(C)CCCC(C)(C)[C@@H]3CC[C@@]2(C)[C@@H]2C[C@H](O)[C@@H](C(C)=O)[C@H](C=O)[C@@]12C` reads 30%.
The result for `CC(=O)O[C@H]1C[C@@H]2[C@@]3(C)CCCC(C)(C)[C@@H]3CC[C@@]2(C)[C@@H]2C[C@H](O)[C@@H](C(C)=O)[C@H](O)[C@@]12C` reads 30%.
